CHO parental Ca: counter-screen for OX1R antagonists: effect in parental CHO cells; hit rate 0.63% among 330,000; inhibition, % at 5.6 µM; parental CHO-K1, ATP-induced calcium, Fluo-8 fluorescence;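 active = inhibition above that plate's mean sample inhibition plus 3 SD, cut at about 26% in these data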;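 note: 0% = ATP-challenged DMSO wells and 100% = DMSO wells without ATP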
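test system = CHO parental line | reagent = ATP stimulus | measured by = intracellular calcium via Fluo-8 no-wash fluorescent dye | control set = ATP and no-ATP DMSO wells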
TAAR1 antagonist: antagonists of human TAAR1 | inhibition, % at 3 µM | hit rate 1.5% among 360,000 | Q96RJ0 | CHO RD-HGA16 TAAR1, Fluo-8 calcium fluorescence, antagonist;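 active = inhibition above a per-plate cutoff, the mean inhibition of test compounds on that plate plus 3 SD, cut at about 49% in these data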;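 note: 0% = DMSO plus EC80 beta-PEA response and 100% = DMSO alone without agonist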
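Test system: hTAAR1-expressing CHO RD-HGA16 cells, Gα16-coupled; Probe or stimulus: EC80 β-phenethylamine stimulus; Compound dosing: single nominal final test compound concentration of 3 µM; Timing: 140 s kinetic read after compound, 140 s after agonist; Signal: Fluo-8 calcium-sensitive fluorescence; Measure: % inhibition of agonist calcium response; Controls: DMSO and EC80 PEA controls.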
OX1R antag-1: antagonists of human orexin 1 receptor (OX1R); O43613; OX1R-expressing cells, FRET antagonist read-out; inhibition, % at 6.6 µM; hit rate 1.8% among 330,000; in the data active = inhibition mostly above about 38%, no sharp cut-off; inactive = mostly below about 40%;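 note: 0% = agonist challenge alone and 100% = reference antagonist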
OX1R antag-2: antagonists of human orexin 1 receptor | O43613 | AID 434989 | hit rate 0.43% among 330,000 | CHO/OX1R cells, Fluo-8 calcium fluorescence, orexin A | inhibition, % at 5 µM;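 active = inhibition above its plate's threshold, mean inhibition of all tested compounds on the plate plus 3 SD, cut at about 37% in these data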;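 note: 0% = orexin A challenge wells and 100% = SB-334867-A antagonist wells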
TAAR1 agonist: agonists of human TAAR1 | Q96RJ0 | CHO RD-HGA16 TAAR1, Fluo-8 calcium fluorescence; vehicle wells 0%, saturating PEA agonist 100% | activation, % at 3 µM | hit rate 0.99% among 360,000 | AID 624467;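 active = activation above the mean activation of all test compounds in the run plus 3 SD, cut at about 38% in these data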
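System: CHO-derived RD-HGA16 cells with stable Gα16 and human TAAR1. Times: 17-24 h plating, Fluo-8 75 min 37 °C, 30 min RT. Measured by: calcium-sensitive Fluo-8 signal, excitation 470-495, emission 515-575 nm. Read-out basis: % activation relative to PEA EC100 response. Control set: DMSO and PEA EC100. Repeats: no replicates (n 1).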
GPR7 antag: blocks human GPR7 receptor signaling. GPR7-expressing cells, fluorescence antagonist assay. inhibition, % at 4.4 µM. AID 1861. P48145. hit rate 1.1% among 290,000; in the data active = inhibition above about 16%, passing the limit was not always enough;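 note: cells stimulated with the agonist NPW; 0% = agonist with vehicle and 100% = vehicle without agonist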
Target sequence (P48145 whole entry, looked up): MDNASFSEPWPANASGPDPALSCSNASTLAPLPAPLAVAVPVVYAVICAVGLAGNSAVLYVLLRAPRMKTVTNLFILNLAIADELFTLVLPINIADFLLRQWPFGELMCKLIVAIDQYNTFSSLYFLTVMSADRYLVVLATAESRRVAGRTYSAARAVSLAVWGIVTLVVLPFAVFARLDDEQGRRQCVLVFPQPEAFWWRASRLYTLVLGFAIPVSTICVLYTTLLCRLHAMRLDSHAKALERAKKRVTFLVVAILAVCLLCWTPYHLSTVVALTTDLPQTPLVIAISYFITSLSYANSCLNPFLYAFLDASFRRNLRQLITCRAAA
GPR7 antag cf: confirmation of human GPR7 antagonists; shares compounds with GPR7 antag; GPR7-expressing cells, calcium fluorescence antagonist mode; inhibition, % at 4.4 µM; hit rate 52% among 2,400; AID 1952; in the data active = inhibition above about 24%;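 note: stimulated with the GPR7 agonist NPW; 0% = agonist plus vehicle and 100% = vehicle alone without agonist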
MCHR1 antag: MCHR1 (human) antagonism in GPR7 counter-screen; shares compounds with GPR7 antag; MCHR1-expressing cells, fluorescence antagonist assay; inhibition, % at 4.4 µM; hit rate 62% among 2,400; AID 2148; in the data active = inhibition above about 22%;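 note: 0% = vehicle with agonist and 100% = vehicle without agonist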
Numbers without * were called inactive. Most compounds without a hit are left out; they make up all but 4.5% or so of the library.

COc1ccc(-c2n[nH]c(C(F)(F)F)c2-c2cc3ccccc3o2)c(O)c1 was read as CHO parental Ca 78*, TAAR1 antagonist -16, OX1R antag-1 2, OX1R antag-2 52*, TAAR1 agonist 7, GPR7 antag 29*, GPR7 antag cf 32* and MCHR1 antag 71*.
For O=C(NCc1cccc(Cl)c1)c1ccc(-c2csnn2)cc1 the results were CHO parental Ca 14, TAAR1 antagonist 20, OX1R antag-1 3, OX1R antag-2 -12, TAAR1 agonist 1, GPR7 antag 25*, GPR7 antag cf 15 and MCHR1 antag 12.
CC(=O)Nc1ccc(S(=O)(=O)NCc2nc(-c3cccc(C)c3)no2)cc1 was read as CHO parental Ca -8, TAAR1 antagonist 3, OX1R antag-1 16, OX1R antag-2 13, TAAR1 agonist 3, GPR7 antag 24*, GPR7 antag cf 0 and MCHR1 antag 0.
Screening COc1ccc(Cl)c2sc(N(CCN(C)C)C(=O)C3=COCCO3)nc12 returned TAAR1 antagonist 11 and TAAR1 agonist 2.
COc1ccc(NC(=O)CSc2n[nH]c(C)c2[N+](=O)[O-])cc1 was read as CHO parental Ca 10, TAAR1 antagonist -20, OX1R antag-1 10, OX1R antag-2 -10, TAAR1 agonist 6, GPR7 antag 22*, GPR7 antag cf 9 and MCHR1 antag 9.
Screening CCN(CC)CCCN(C(=O)c1ccco1)c1nc(-c2ccc(Cl)cc2)cs1 returned CHO parental Ca -2, TAAR1 antagonist 1, OX1R antag-1 10, OX1R antag-2 -9, TAAR1 agonist 9, GPR7 antag 24*, GPR7 antag cf 31* and MCHR1 antag 38*.
For O=c1[nH]c(C2CCN(S(=O)(=O)c3ccccc3)CC2)nc2c1nnn2Cc1cccc(Cl)c1 the results were CHO parental Ca -10, TAAR1 antagonist -12, OX1R antag-1 -1, OX1R antag-2 -15, TAAR1 agonist 5, GPR7 antag 25*, GPR7 antag cf 8 and MCHR1 antag -8.
COc1ccc(C2Nc3ccccc3C(=O)N2Cc2ccco2)cc1COc1ccc(F)cc1 (stereo unspecified) was read as CHO parental Ca 1, TAAR1 antagonist 18, OX1R antag-1 18, OX1R antag-2 -12, TAAR1 agonist -3, GPR7 antag 27*, GPR7 antag cf 29* and MCHR1 antag 25*.
`CC(C)C(c1nnnn1Cc1ccc(F)cc1)N1CCN(Cc2ccc3c(c2)OCO3)CC1` (stereo unspecified) gave CHO parental Ca -20, TAAR1 antagonist 8, OX1R antag-1 12, OX1R antag-2 -27, TAAR1 agonist 7, GPR7 antag 27*, GPR7 antag cf 6 and MCHR1 antag 25*.
Screening O=C(NCCN1CCOCC1)c1cc2cc(Br)ccc2oc1=O returned CHO parental Ca 4, TAAR1 antagonist 10, OX1R antag-1 22, OX1R antag-2 7, TAAR1 agonist 0 and GPR7 antag -6.
For CC(O)CN(C)CC/C=C1/c2ccccc2CSc2ccccc21 (stereo unspecified) the results were CHO parental Ca -16, TAAR1 antagonist 8, OX1R antag-1 22, OX1R antag-2 -15, TAAR1 agonist -2, GPR7 antag 22*, GPR7 antag cf 17 and MCHR1 antag 18.
For CCCCc1c(-c2ccccc2OC)ncn1Cc1cc(F)ccc1F the results were TAAR1 antagonist 13 and TAAR1 agonist 4.
CC(C)(C)c1ccc(C(=O)Nc2c3c(nn2C(C)(C)C)CS(=O)(=O)C3)cc1 was read as CHO parental Ca 3, TAAR1 antagonist 6, OX1R antag-1 7, OX1R antag-2 -6, TAAR1 agonist 7, GPR7 antag 26*, GPR7 antag cf 15 and MCHR1 antag 23*.
`COc1ccc(CCNC(=O)c2cc3c(=O)n4ccccc4nc3n(C3CCCCC3)c2=N)cc1OC` gave CHO parental Ca -16, TAAR1 antagonist -13, OX1R antag-1 26, OX1R antag-2 -26, TAAR1 agonist 0 and GPR7 antag 6.
